Reference: paper PMC9289877 (Journal of Medicinal Chemistry, 2022)
*1 amine or outer side, *2 acyl side, *3 side chain or, on linkers, in order; H or OH if unused. Where a SMILES comes first, the peptide text is derived from it. The star is where a group is joined. X4 = CC(ON(C(C)(C)C)C(C)(C)C)c1ccc(O*)cc1; Suc = O=C(CCC(=O)[*:2])[*:1]

What was measured:
U87 cells = experiment: RealTime-Glo Annexin V Apoptosis and Necrosis Assay in U87 cells; format: cell-based, human; conditions: doxorubicin 2 μM
Summary of the method: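 U87 cells were kept in DMEM with 10% FBS at 37 °C and 5% CO2, seeded for 48 h, then exposed to doxorubicin 2 μM as the apoptosis control and followed up to 48 h. RealTime-Glo detection reagent was added to the live-cell medium. Annexin V binding was read by luminescence. Necrosis was read as fluorescence of a cell-impermeant DNA dye (ex 485/em 530 nm) after 60 min at 37 °C.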

[1] = tested on: caspase 3/7 activation in U87 cells; experiment: Caspase-Glo 3/7 assay in U87 cells; format: cell-based, human; conditions: doxorubicin 2 μM
Summary of the method: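 U87 human glioblastoma cells were grown in DMEM with 10% FBS at 37 °C and 5% CO2, then seeded and cultured for 48 h before treatment. Doxorubicin 2 μM served as the apoptosis control, and signals were followed over time up to 48 h. For Caspase-Glo 3/7, plate and reagent were equilibrated to room temperature, then reagent was added to the wells. After 15 min at room temperature, luminescence was read.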

[2] = tested on: U87 human glioblastoma cell line; experiment: PrestoBlue viability test on U87 cells with or without HNE; format: cell-based; conditions: 48 h
Summary of the method: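 U87 cells were seeded and cultured for 48 h, then switched to serum-free DMEM. Test compound (0–400 μM) and HNE 0.68 μM were added; where used, eglin C 10 μM was added before HNE. After 1 h, 10% serum was added and incubation continued for 24, 48 or 72 h. PrestoBlue reagent (1/10 volume) was added for 30 min at 37 °C, and fluorescence was read at ex 560/em 590 nm.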

In the case of COc1cccc2c1C(=O)c1c(O)c3c(c(O)c1C2=O)C[C@@](O)(C(=O)CO)C[C@@H]3O[C@H]1C[C@H](N)[C@H](O)[C@H](C)O1 [doxorubicin], the “DNA+ labeling (positive control)” value (U87 cells) is reported as “increases regularly until 48 h”, the “annexin V labeling (positive control)” value (U87 cells; timing similar to caspase (24 to 48 h)) is reported as “highly AV+” and the “caspase activity (positive control)” value [1] is reported as “increases between 24 and 48 h”. For the same molecule, the “U87 population still viable” value ([2]; doxorubicin 2 μM) was 50%.

CC(NC(=O)CCC(=O)O)C(=O)NC(C)C(=O)N1CCCC1C(=O)NC(C(=O)Oc1ccc(C(C)ON(C(C)(C)C)C(C)(C)C)cc1)C(C)C (stereo not drawn) [suc-AAPV-phenol-DBNO, Acid 4-((1-((1-(2-((1-(4-(1-((di-tert-butylamino)oxy)ethyl)phenoxy)-3-methyl-1-oxobutan-2-yl)carbamoyl)pyrrolidin-1-yl)-1-oxopropan-2-yl)amino)-1-oxopropan-2-yl)amino)-4-oxobutanoic Acid] (Suc-AAPV-X4; configuration not given here) was tested, and the “effect on viability in the presence of HNE” value ([2]; U87 cells, prodrug 0–400 μM, HNE 0.68 μM) was “does not have any measurable effect”.

B1: eglin C: a potent HNE inhibitor (CIBA-GEIGY) (protein, UniProt P01051 1-70, looked up)
Eglin C: TEFGSELKSFPEVVGKTVDQAREYFTLHYPQYDVYFLPEGSPVTLDLRYNRVRVFYNPGTNVVNHVPHVG
For B1, the “rescue of U87 cells from prodrug + HNE cytotoxicity by elastase inhibitor” value ([2]; eglin C 10 μM added just before HNE 0.68 μM, four prodrugs) was “rescues the cells”.
